How the values were obtained:
Cannabinoid receptor 1 = Cannabinoid receptor 1 (Homo sapiens, UniProt P21554); experiment: Inverse agonist activity at human cannabinoid receptor 1 expressed in HEK293 cells assessed as increase in forskolin-induced cAMP production preincubated with cells followed by forskolin stimulation measured after 30 mins in presence of D2-labeled cAMP and Eu3+-TBP-NHS cryptate by HTRF assay; type: functional, cell-based
[1] = Ratio of drug level in C57bl/6j mouse brain to plasma at 20 mg/kg, po; type: ADME, organism-based; conditions: read-out: BPR
Outline: (§1)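 Male mice dosed orally. Plasma taken by retro-orbital bleed at 1 h and 2 h or 1 h and 4 h. Whole brain minus cerebellum removed at 2 h or 4 h, weighed wet, frozen, then homogenized in saline. Compound measured by LC/MS; LOQ 5 ng/ml. B/P ratio is brain over plasma concentration.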

[2] = Drug uptake in C57bl/6j mouse plasma at 20 mg/kg, po measured at 4 hr post dose by LC/MS analysis; type: ADME, organism-based
Outline: (§2)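 Male C57bl/6j mice given a single oral dose of 20 mg/kg. Plasma drawn by retro-orbital bleed at 1 h and 4 h. Whole brain minus cerebellum taken at 4 h, wet-weighed, frozen, then homogenized in saline. Compound levels in plasma and brain measured by LC/MS (LOQ 5 ng/ml). Brain/plasma ratio taken from the two concentrations.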

Cannabinoid receptor 2 = Cannabinoid receptor 2 (Homo sapiens, UniProt P34972); experiment: Inverse agonist activity at human cannabinoid receptor 2 expressed in HEK293 cells assessed as increase in forskolin-induced cAMP production preincubated with cells followed by forskolin stimulation measured after 30 mins in presence of D2-labeled cAMP and Eu3+-TBP-NHS cryptate by HTRF assay; type: functional, cell-based
[3] = Drug uptake in C57bl/6j mouse brain without cerebellum at 20 mg/kg, po measured at 4 hr post dose by LC/MS analysis; type: ADME, organism-based; conditions: in vivo; outline: as §2
[4] = Drug uptake in C57bl/6j mouse brain without cerebellum at 20 mg/kg, po measured at 2 hrs post dose by LC/MS analysis; type: ADME, organism-based; conditions: in vivo, 2 h; outline: as §1
[5] = Drug uptake in C57bl/6j mouse plasma at 20 mg/kg, po measured at 2 hrs post dose by LC/MS analysis; type: ADME, organism-based; outline: as §1

Chain of Cannabinoid receptor 1 (P21554 whole entry): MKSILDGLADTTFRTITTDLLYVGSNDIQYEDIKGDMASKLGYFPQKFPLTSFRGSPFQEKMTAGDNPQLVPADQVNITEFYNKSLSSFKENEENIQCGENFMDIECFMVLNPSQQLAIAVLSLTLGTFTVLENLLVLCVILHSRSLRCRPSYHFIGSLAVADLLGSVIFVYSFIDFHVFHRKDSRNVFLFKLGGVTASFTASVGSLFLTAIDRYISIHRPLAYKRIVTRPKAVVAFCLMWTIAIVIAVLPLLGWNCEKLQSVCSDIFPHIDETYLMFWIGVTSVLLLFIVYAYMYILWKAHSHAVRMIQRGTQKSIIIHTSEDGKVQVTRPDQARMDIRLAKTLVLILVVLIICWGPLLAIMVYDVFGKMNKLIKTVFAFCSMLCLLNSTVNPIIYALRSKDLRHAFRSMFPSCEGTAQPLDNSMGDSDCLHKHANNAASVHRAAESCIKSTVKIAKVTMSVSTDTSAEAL
Chain of Cannabinoid receptor 2 (P34972 whole entry): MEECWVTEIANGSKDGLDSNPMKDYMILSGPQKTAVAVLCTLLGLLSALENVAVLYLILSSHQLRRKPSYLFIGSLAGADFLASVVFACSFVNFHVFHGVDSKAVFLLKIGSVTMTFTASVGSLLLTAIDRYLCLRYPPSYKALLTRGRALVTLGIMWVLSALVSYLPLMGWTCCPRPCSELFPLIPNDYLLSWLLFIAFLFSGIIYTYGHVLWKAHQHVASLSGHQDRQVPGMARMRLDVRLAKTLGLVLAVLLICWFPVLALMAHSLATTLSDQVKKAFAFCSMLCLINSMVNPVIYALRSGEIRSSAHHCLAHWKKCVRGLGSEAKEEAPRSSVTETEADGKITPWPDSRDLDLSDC

| SMILES | EC50 (Cannabinoid receptor 1) | Kp [1] | concentration at 4 h [2] | EC50 (Cannabinoid receptor 2) | Drug uptake [3] | Drug uptake [4] | concentration at 2 h [5] |
| --- | --- | --- | --- | --- | --- | --- | --- |
| C[C@@H](NC(=O)c1nn(-c2ccc(Cl)cc2Cl)c2c1CCC/C2=C\c1ccc(Cl)cc1)c1ccccn1 | 30 nM | 0.2 | 1600 nM | 854 nM | 0.32 nmol/g |  |  |
| O=C(NC1(c2ccccn2)CC1)c1nn(-c2ccc(C(F)(F)F)cc2Cl)c2c1CCC/C2=C\c1ccc(Cl)s1 | 11 nM | 0.14 | 4630 nM | > 10000 nM | 0.64 nmol/g |  |  |
| C[C@@H](NC(=O)c1nn(-c2ccc(Cl)cc2)c2c1CCC/C2=C\c1ccc(Cl)cc1)c1ccccn1 | 127 nM | 0.26 |  | > 10000 nM |  | 0.97 nmol/g | 3720 nM |
| C[C@@H](NC(=O)c1nn(-c2ccc(Cl)cc2Cl)c2c1CCCC/C2=C\c1ccc(Cl)cn1)c1ccccn1 | 4 nM | 0.48 |  | 560 nM |  | 0.16 nmol/g | 380 nM |
| C[C@@H](NC(=O)c1nn(-c2ccc(C(F)(F)F)cc2Cl)c2c1CCC/C2=C\c1ccc(Cl)s1)c1ccccn1 | 18 nM | 0.11 | 460 nM | > 10000 nM | 0.051 nmol/g |  |  |
| O=C(NC1CCN(c2ccccn2)CC1)c1nn(-c2ccc(Cl)cc2Cl)c2c1CCC/C2=C\c1ccc(Cl)cc1 | 34 nM | 0.09 | 450 nM | > 10000 nM | 0.04 nmol/g |  |  |
| C[C@@H](NC(=O)c1nn(-c2ccc(C(F)(F)F)cc2Cl)c2c1CCCC/C2=C\c1ccc(Cl)s1)c1ccccn1 | 8 nM | 0.28 | 640 nM | > 10000 nM | 0.17 nmol/g |  |  |
| C[C@@H](NC(=O)c1nn(-c2ccc(Cl)c(Cl)c2)c2c1CCCC/C2=C\c1ccc(Cl)cc1)c1ccccn1 | 37 nM | 0.02 |  | > 10000 nM |  | 0.05 nmol/g | 2400 nM |
| C[C@@H](NC(=O)c1nn(-c2ccc(Cl)cc2)c2c1CCC/C2=C\c1ccc(Cl)cn1)c1ccccn1 | 22 nM | 0.65 |  | > 10000 nM |  | 1.91 nmol/g | 2930 nM |
| O=C(NC1CCN(c2ccccn2)CC1)c1nn(-c2ccc(Cl)cc2Cl)c2c1CCCC/C2=C\c1ccc(F)cc1 | 28 nM | 0.03 |  | > 10000 nM |  | 0.05 nmol/g | 2030 nM |
| C[C@@H](NC(=O)c1nn(-c2ccc(Cl)c(Cl)c2)c2c1CCCC/C2=C\c1ccc(C(F)(F)F)cc1)c1ccccn1 | 56 nM | 0.01 |  | > 10000 nM |  | 0.05 nmol/g | 4760 nM |
| O=C(NC1(c2ccccn2)CC1)c1nn(-c2ccc(C(F)(F)F)cc2Cl)c2c1CCCC/C2=C\c1ccc(Cl)s1 | 8 nM | 0.24 | 1540 nM | > 10000 nM | 0.36 nmol/g |  |  |

Reference: ChEMBL document CHEMBL3862000, “Tetrahydroindazole derivatives as potent and peripherally selective cannabinoid-1 (CB1) receptor inverse agonists” (Bioorg Med Chem Lett, 2016)
